Data set [1] addresses T1, Enoyl-[acyl-carrier-protein] reductase [NADH] (Mycobacterium tuberculosis) (UniProt P9WGR1).
T1 sequence (whole entry): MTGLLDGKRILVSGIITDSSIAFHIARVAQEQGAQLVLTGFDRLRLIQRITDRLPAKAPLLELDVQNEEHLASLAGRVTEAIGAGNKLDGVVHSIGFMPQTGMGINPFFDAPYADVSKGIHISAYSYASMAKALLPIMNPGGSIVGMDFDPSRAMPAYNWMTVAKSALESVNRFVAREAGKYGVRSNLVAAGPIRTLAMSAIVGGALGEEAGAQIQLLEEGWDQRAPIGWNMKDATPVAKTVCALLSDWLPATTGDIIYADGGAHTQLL
Kind of data set: Inhibition of Mycobacterium tuberculosis H37Rv InhA assessed as reduction of trehalose monomycolate synthesis at 36.5 uM preincubated for 1 hr followed by [14C]glucose addition and measured after 24 hrs by TLC analysis.

Data set [2] deals with Mycobacterium avium. The data set can be described thus: Antimycobacterial activity against INH/RIF/OFX resistant Mycobacterium avium 330/88 after 21 days. The data set is classed as functional. Conditions: 330/88, 504 h.
A short description of data set [3]: Selectivity index, ratio of IC50 for human HepG2 cells to MIC for Mycobacterium kansasii 6509/96. It counts as toxicity. Conditions: read-out: Selectivity Index. The gist of the method: (§1)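 SI is calculated as HepG2 IC50 divided by MIC. HepG2 cells (passage 2-4) were grown in EMEM with 10% FBS, L-glutamine and non-essential amino acids. Compounds in DMSO were tested in triplicate at eight concentrations, and viability was read by MTS tetrazolium reduction. IC50 is the concentration reducing viability to 50% of control. 10% DMSO served as the 0% viability control.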

For data set [4], the system named is Mycobacterium kansasii. The data set can be described thus: Antimycobacterial activity against Mycobacterium kansasii 235/80 after 21 days. The data set is classed as functional. Conditions: 235/80, 504 h.
The test system of data set [5] is Mycobacterium kansasii. Kind of data set: Antimycobacterial activity against Mycobacterium kansasii 6509/96 after 14 days. The data set is classed as functional. Conditions: 6509/96, 336 h.
Data set [6] has as its system Mycobacterium kansasii. The data set can be described thus: Antimycobacterial activity against Mycobacterium kansasii 6509/96 after 21 days. It counts as functional. The settings on record: 6509/96, 504 h.
Data set [7] concerns Mycobacterium kansasii. Kind of data set: Antimycobacterial activity against Mycobacterium kansasii 235/80 after 14 days. The data set is classed as functional. Conditions: 235/80, 336 h.
Data set [8] deals with Mycobacterium tuberculosis. The data set can be described thus: Antimycobacterial activity against Mycobacterium tuberculosis H37Rv after 21 days. It counts as functional. The settings on record: 504 h.
Data set [9] concerns Mycobacterium tuberculosis. Kind of data set: Antimycobacterial activity against Mycobacterium tuberculosis H37Rv after 14 days. It counts as functional. Conditions: 336 h.
For data set [10], the system named is Mycobacterium avium. Kind of data set: Antimycobacterial activity against INH/RIF/OFX resistant Mycobacterium avium 330/88 after 14 days. The data set is classed as functional. The settings on record: 330/88, 336 h.
Data set [11] can be described thus: Selectivity index, ratio of IC50 for human HepG2 cells to MIC for Mycobacterium kansasii 235/80. The data set is classed as toxicity. Conditions: read-out: Selectivity Index. The gist of the method: as §1
In data set [12] the test system is HepG2. The data set can be described thus: Cytotoxicity against human HepG2 cells assessed as reduction in cell viability by MTS assay. It counts as cell-based. The gist of the method: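 HepG2 human hepatocellular carcinoma cells (passage 2-4) were cultured in Eagle's MEM with 10% FBS, 1% L-glutamine and non-essential amino acids. Compounds were dissolved in DMSO and tested in triplicate at eight concentrations. Viability was read by colorimetric MTS tetrazolium reduction. Controls were 100% viability and 0% viability (10% DMSO). IC50 is the concentration reducing viability to 50% of control.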
Background: Formazan colour is commonly taken as a measure of viable cells.

A short description of data set [13]: Selectivity index, ratio of IC50 for human HepG2 cells to MIC for Mycobacterium tuberculosis H37Rv after 14 days. The data set is classed as toxicity. The settings on record: read-out: Selectivity Index. The gist of the method: as §1
Data set [14] relates to Mycobacterium kansasii. Kind of data set: Antimycobacterial activity against Mycobacterium kansasii 235/80 after 7 days. The data set is classed as functional. The settings on record: 235/80, 168 h.
Data set [15] relates to Mycobacterium kansasii. Kind of data set: Antimycobacterial activity against Mycobacterium kansasii 6509/96 after 7 days. The data set is classed as functional. Conditions: 6509/96, 168 h.
For data set [16], the target named is T1, Enoyl-[acyl-carrier-protein] reductase [NADH] (Mycobacterium tuberculosis). Kind of data set: Inhibition of Mycobacterium tuberculosis H37Rv InhA assessed as reduction of trehalose dimycolate synthesis at 36.5 uM preincubated for 1 hr followed by [14C]glucose addition and measured after 24 hrs by TLC analysis.

Converted amounts (≈) assume the structure as drawn. The source made the active and inactive calls.

The term MIC denotes the smallest concentration in the dilution series that meets the test's criterion for growth inhibition. Lower therefore signals inhibition by little substance. By IC50 is commonly meant the concentration at which inhibition is half-maximal.

As for `NNC(=O)c1ccncc1` [ISONIAZID], the inhibition result in [1] and in [16] was “Active” each time. In addition, the MIC in [2] was above 250 µM; in [4] it was above 250 µM; in data set [5] it was 8 µM (≈ 1.1 µg/mL); in [6], 8 µM (≈ 1.1 µg/mL); in [7] it was above 250 µM; in data set [8], 1 µM (≈ 0.137 µg/mL). Also, the minimal inhibitory concentration (MIC) in [9] is 0.5 µM (≈ 0.0686 µg/mL); in [10], above 250 µM; in data set [14] it was above 250 µM; in data set [15], 8 µM (≈ 1.1 µg/mL). Also, the selectivity ratio in [3] and in data set [11] was above 625 in each case. In data set [12], the half-maximal inhibitory concentration (IC50) is above 5000 µM. The selectivity ratio at 336 h in data set [13] is above 5000.
As to `CCCCNC(=O)NNC(=O)c1ccncc1`, the MIC in data set [2] is above 1000 µM; in data set [4] it was 1000 µM (≈ 236 µg/mL); in data set [5], 250 µM (≈ 59.1 µg/mL); in data set [6], 500 µM (≈ 118 µg/mL); in data set [7] it was 1000 µM (≈ 236 µg/mL); in data set [8] it was 8 µM (≈ 1.89 µg/mL). The minimum inhibitory concentration (MIC) in data set [9] is 8 µM (≈ 1.89 µg/mL); in [10], above 1000 µM; in data set [14], 500 µM (≈ 118 µg/mL); in data set [15], 250 µM (≈ 59.1 µg/mL). Also, the IC50 in data set [12] is above 3000 µM. The selectivity ratio at 336 h in [13] was above 375.
Take `CCCCCNC(=O)NNC(=O)c1ccncc1`: the MIC in data set [2] is above 1000 µM; in [4], 125 µM (≈ 31.3 µg/mL); in data set [5] it was 125 µM (≈ 31.3 µg/mL); in data set [6] it was 125 µM (≈ 31.3 µg/mL); in data set [7], 125 µM (≈ 31.3 µg/mL); in [8], 8 µM (≈ 2 µg/mL). Also, the MIC is 8 µM (≈ 2 µg/mL) in [9], above 1000 µM in [10], 62.5 µM (≈ 15.6 µg/mL) in data set [14] and 125 µM (≈ 31.3 µg/mL) in [15]. Also, the selectivity ratio in data set [3] and in [11] was above 32 each time. In addition, in data set [12], the IC50 is above 4000 µM. Also, the selectivity ratio at 336 h in data set [13] is above 500.
Consider `CCNC(=O)NNC(=O)c1ccncc1`, for which the minimum inhibitory concentration (MIC) in data set [2] is above 1000 µM; in data set [4], 62.5 µM (≈ 13 µg/mL); in data set [5] it was 62.5 µM (≈ 13 µg/mL); in data set [6], 62.5 µM (≈ 13 µg/mL); in data set [7], 62.5 µM (≈ 13 µg/mL); in [8], 2 µM (≈ 0.416 µg/mL). The MIC in [9] was found to be 1 µM (≈ 0.208 µg/mL); in [10], 1000 µM (≈ 208 µg/mL); in data set [14], 32 µM (≈ 6.66 µg/mL); in data set [15], 32 µM (≈ 6.66 µg/mL). Further, the selectivity ratio in [3] and in data set [11] was above 64 each time. Also, in data set [12], the IC50 was above 4000 µM. The selectivity ratio at 336 h in data set [13] was above 2000.
`CCCCCCCCCCCNc1nnc(-c2ccncc2)o1`: the MIC is 500 µM (≈ 158 µg/mL) in data set [2]; 32 µM (≈ 10.1 µg/mL) in data set [4]; 125 µM (≈ 39.6 µg/mL) in data set [5]; 250 µM (≈ 79.1 µg/mL) in data set [6]; 16 µM (≈ 5.06 µg/mL) in [7]; 32 µM (≈ 10.1 µg/mL) in data set [8]. Besides, the MIC in data set [9] was found to be 32 µM (≈ 10.1 µg/mL); in data set [10] it was 500 µM (≈ 158 µg/mL); in [14], 8 µM (≈ 2.53 µg/mL); in data set [15] it was 125 µM (≈ 39.6 µg/mL). In data set [12], the IC50 worked out at 172 µM. In addition, the selectivity ratio at 336 h in data set [13] worked out at 5.4.
`CCCCCCNC(=O)NNC(=O)c1ccncc1`: the MIC in data set [2] stood at 500 µM (≈ 132 µg/mL); in data set [4], 250 µM (≈ 66.1 µg/mL); in data set [5], 500 µM (≈ 132 µg/mL); in [6], 500 µM (≈ 132 µg/mL); in [7] it was 250 µM (≈ 66.1 µg/mL); in data set [8], 32 µM (≈ 8.46 µg/mL). Besides, the MIC in [9] came to 32 µM (≈ 8.46 µg/mL); in data set [10] it was 500 µM (≈ 132 µg/mL); in data set [14], 250 µM (≈ 66.1 µg/mL); in data set [15], 250 µM (≈ 66.1 µg/mL). The IC50 in data set [12] is above 1000 µM. Moreover, the selectivity ratio at 336 h in data set [13] is above 31.3.

The values are drawn from ChEMBL document CHEMBL4152223 (Eur J Med Chem, 2018).
